FXIa inh 1536: inhibitors of human coagulation factor XIa. P03951. purified FXIa, Boc-Glu-Ala-Arg-AMC fluorogenic substrate. inhibition, % at 5 µM. hit rate 0.14% among 220,000;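 active means inhibition of at least 40%; inactive means inhibition below 40%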;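 further: fluorescence of freed AMC excited at 355 nm; 0% = enzyme without compound and 100% = no enzyme blank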
FXIIa inh: blocks human coagulation factor XIIa protease activity; P00748; purified FXIIa, Boc-QGR-AMC fluorogenic substrate, 2 h; inhibition, % at 5 µM; hit rate 0.3% among 220,000; AID 800; in the data active means inhibition above about 40%;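 further: 0% = enzyme with no compound and 100% = blank without enzyme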
Thrombin inh: blocks human thrombin protease activity; inhibition, % at 5 µM; hit rate 0.26% among 220,000; alpha-thrombin, Boc-VPR-AMC fluorogenic substrate cleavage; P00734;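 active means inhibition at or above 40%; inactive means inhibition below 40%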;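 further: 0% = enzyme with no compound and 100% = wells without enzyme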
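System – human alpha-thrombin · Medium – pH 7.5 Tris (50 mM) with NaCl 150 mM, Tween 20 0.05% · Compound – single-point dosing at 5 µM, 0.2% DMSO · Incubation – enzyme reaction carried out at room temperature · Technique – fluorescence of released AMC, ex 355 nm, em 460 nm · Read-out basis – % inhibition of thrombin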
CTSL1 counter: cathepsin L1 inhibition, PFM18AAP counter-screen | recombinant F. hepatica cathepsin L1, Z-Leu-Arg-MCA fluorescence | inhibition, % at 5.96 µM | hit rate 0.49% among 300,000 | AID 1906;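 active means inhibition above the mean of all tested compounds plus 3 SD, set per screening campaign, cut at about 17% in these data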;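 further: 0% = plate median of test compound wells and 100% = 1 µM Z-Phe-Ala-diazomethylketone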
KLK5 inh: kallikrein 5 (human) inhibition; inhibition, % at 5 µM; Q9Y337; recombinant hK5, fluorogenic AMC substrate cleavage; AID 873; hit rate 0.59% among 210,000;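 active means inhibition of 40% or more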;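 further: 0% = enzyme controls without compound and 100% = no-enzyme blanks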
Target sequence (Q9Y337 67-293 limits assumed): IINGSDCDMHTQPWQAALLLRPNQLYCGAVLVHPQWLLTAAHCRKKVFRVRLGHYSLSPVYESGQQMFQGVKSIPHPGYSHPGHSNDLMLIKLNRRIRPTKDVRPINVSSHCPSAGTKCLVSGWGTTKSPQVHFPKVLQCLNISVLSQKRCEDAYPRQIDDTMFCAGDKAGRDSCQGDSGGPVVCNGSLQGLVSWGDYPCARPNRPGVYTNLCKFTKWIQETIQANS
Rce1 inh: yeast Ras-converting enzyme inhibition. hit rate 0.27% among 290,000. Q03530. calls only. yeast membranes, quenched prenylated peptide cleavage fluorescence. AID 2563;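 active means fall in fluorescence gain of 50% or more versus controls, with final raw signal at or below 3038400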;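 further: plate controls were neutral control wells for no effect and wells lacking membranes for full effect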
Target sequence (Q03530 whole entry, looked up): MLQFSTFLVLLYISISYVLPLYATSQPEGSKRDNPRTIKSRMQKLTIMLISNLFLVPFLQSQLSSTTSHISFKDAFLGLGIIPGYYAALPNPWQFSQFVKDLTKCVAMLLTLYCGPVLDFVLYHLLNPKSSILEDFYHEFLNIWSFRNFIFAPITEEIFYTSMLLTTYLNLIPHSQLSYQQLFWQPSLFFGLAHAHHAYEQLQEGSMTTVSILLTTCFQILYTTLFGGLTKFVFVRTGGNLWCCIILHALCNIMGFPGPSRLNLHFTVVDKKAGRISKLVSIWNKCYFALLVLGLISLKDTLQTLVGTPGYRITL
Starred values were filed as active, the others as inactive. Rows were chosen to be rich in hits. Some 1.4% of all compounds tested hit in one or more screens of this group.

What do the screens show for `C1CN(c2nc(N3CCOCC3)nc(N3CCOCC3)n2)CCO1`?
FXIa inh 1536: 5; FXIIa inh: 7; Thrombin inh: -5; CTSL1 counter: 6; KLK5 inh: -5; Rce1 inh: inactive

Results for Cc1ccccc1NC(=O)CSc1nc2ccccc2o1 ?
FXIa inh 1536: 15; FXIIa inh: 5; Thrombin inh: 15; CTSL1 counter: -1; KLK5 inh: 51*; Rce1 inh: inactive

What do the screens show for `COCCn1c(N)c(S(=O)(=O)c2cccs2)c2nc3ccccc3nc21`?
FXIa inh 1536: -12; FXIIa inh: 32; Thrombin inh: -9; CTSL1 counter: 3; KLK5 inh: -42; Rce1 inh: inactive

How did CC(C)NC[C@H](O)COc1cccc2ccccc12 do in these assays?
CTSL1 counter: 1; Rce1 inh: inactive

How did Cc1cc(C)nc(NC(=O)/C=C/c2ccc(Cl)cc2Cl)c1 do in these assays?
FXIa inh 1536: -5; FXIIa inh: 8; Thrombin inh: -8; CTSL1 counter: 19*; KLK5 inh: 1; Rce1 inh: inactive

How did CC(NC(=O)c1ccccc1Cl)c1ccc(-n2ccnc2)cc1 (stereo unspecified) do in these assays?
CTSL1 counter: 0; Rce1 inh: inactive

Results for COC(=O)c1cccc(N2CCCC2=O)c1 ?
FXIa inh 1536: 32; FXIIa inh: 25; Thrombin inh: 16; CTSL1 counter: -3; KLK5 inh: 45*; Rce1 inh: inactive

Results for CCCCCc1ccc(OCCCC[n+]2ccccc2)c(CCCCC)c1 ?
FXIa inh 1536: -6; FXIIa inh: 1; Thrombin inh: -2; CTSL1 counter: 2; KLK5 inh: -4; Rce1 inh: inactive

What do the screens show for `COc1ccc([C@@H]2CC=C(C(=O)O)[C@H](c3ccc(F)cc3)N2S(=O)(=O)c2ccc(Cl)cc2)cc1`?
CTSL1 counter: -4

Results for O=C(CC12CC3CC(CC(C3)C1)C2)NCc1ccncc1 ?
FXIa inh 1536: 5; FXIIa inh: 16; Thrombin inh: 1; CTSL1 counter: 17*; KLK5 inh: -25; Rce1 inh: inactive

How did Cc1nn(-c2ccccc2)c(N2CCCC2)c1/C=C1\N=C(c2ccc(OC(C)C)cc2)OC1=O do in these assays?
FXIa inh 1536: -2; FXIIa inh: 12; Thrombin inh: -13; CTSL1 counter: 74*; KLK5 inh: -1; Rce1 inh: inactive

How did COc1ccc(N2CCN(S(=O)(=O)c3ccc(C(=O)NC4CCCC4)cc3)CC2)cc1 do in these assays?
FXIa inh 1536: 8; FXIIa inh: 47*; Thrombin inh: -4; CTSL1 counter: 2; KLK5 inh: 6; Rce1 inh: inactive

Results for Nc1cc(CN2C(=O)c3ccccc3C2=O)cc(Cl)c1O ?
FXIa inh 1536: 0; FXIIa inh: 6; Thrombin inh: -4; CTSL1 counter: 25*; KLK5 inh: -30; Rce1 inh: inactive

Results for COc1cc(C(=O)Nc2c(C(=O)O)[nH]c3ccccc23)cc(OC)c1OC ?
Rce1 inh: inactive

What do the screens show for `CCN(CC(=O)Nc1c(F)cccc1F)C(=O)c1ccc2c(c1)OCCO2`?
CTSL1 counter: -6; Rce1 inh: inactive

Results for CCCCOc1ccc(C(=O)Nn2c(-c3cccs3)nc3ccccc3c2=O)cc1 ?
FXIa inh 1536: -12; FXIIa inh: -6; Thrombin inh: -12; CTSL1 counter: -2; KLK5 inh: -28; Rce1 inh: active

Results for CCOC(=O)C1=C(N)Oc2cc(O)ccc2C1c1ccc(F)cc1F (stereo unspecified) ?
CTSL1 counter: -1; Rce1 inh: inactive

What do the screens show for `COc1ccc(-c2cn(-c3ccccc3)nc2C(=O)O)cc1OC`?
CTSL1 counter: 1; Rce1 inh: inactive

What do the screens show for `CC1CC(O)(Cc2ccccc2)C(C)CN1C` (stereo unspecified)?
FXIa inh 1536: -4; FXIIa inh: 15; Thrombin inh: 4; CTSL1 counter: -4; KLK5 inh: 0; Rce1 inh: inactive

How did O=C1C(Nc2cccc(O)c2)=C(N2CCCCC2)C(=O)c2ccccc21 do in these assays?
FXIa inh 1536: 0; FXIIa inh: 4; Thrombin inh: -5; CTSL1 counter: 86*; KLK5 inh: -7; Rce1 inh: inactive

Results for COc1ccc(CN(C(=O)c2ccc(C)cc2)C2CCS(=O)(=O)C2)cc1 (stereo unspecified) ?
CTSL1 counter: 0; Rce1 inh: inactive

What do the screens show for `COc1ccc(NC(=O)CSc2nnc3ccc(-c4ccncc4)nn23)cc1OC`?
FXIa inh 1536: 1; FXIIa inh: 6; Thrombin inh: 1; CTSL1 counter: 1; KLK5 inh: 1; Rce1 inh: inactive

Results for CC(C)c1ccc(C2CC(c3ccc(Br)cc3)=NN2C(N)=S)cc1 (stereo unspecified) ?
FXIa inh 1536: 9; FXIIa inh: 7; Thrombin inh: -5; CTSL1 counter: 20*; KLK5 inh: -6; Rce1 inh: inactive

Results for COC(=O)c1nccnc1C(=O)Nc1ccccc1N1CCOCC1 ?
CTSL1 counter: 0; Rce1 inh: inactive

Results for COc1cccc(N2C(=O)N(c3ccccc3Cl)C3CS(=O)(=O)CC32)c1 (stereo unspecified) ?
FXIa inh 1536: -3; FXIIa inh: -1; Thrombin inh: -7; CTSL1 counter: 17*; KLK5 inh: -2; Rce1 inh: inactive

What do the screens show for `COc1cccc(CN(C)C(=O)c2csc3c2CCCC3)c1OC`?
FXIa inh 1536: -6; FXIIa inh: 9; Thrombin inh: -1; CTSL1 counter: 18*; KLK5 inh: 5; Rce1 inh: inactive

How did COc1cc2[nH]c(=S)n(CCN3CCOCC3)c(=O)c2cc1OC do in these assays?
FXIa inh 1536: 8; FXIIa inh: -12; Thrombin inh: 13; CTSL1 counter: 4; KLK5 inh: 104*; Rce1 inh: inactive

Results for O=C1Nc2ccc(C(F)(F)F)cc2N2CCCC12 (stereo unspecified) ?
CTSL1 counter: 13; Rce1 inh: inactive

What do the screens show for `Cc1cc(C)nc(NC(=O)c2c(-c3ccccc3Cl)noc2C)c1`?
FXIa inh 1536: 3; FXIIa inh: 1; Thrombin inh: -5; CTSL1 counter: 3; KLK5 inh: -6; Rce1 inh: inactive

Source: PubChem BioAssay (several laboratories)
